The text below walks through data of PubChem BioAssay AID651952 (The Scripps Research Institute Molecular Screening Center, 2012).

About 940 (39%) of roughly 2,400 compounds were called active.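 Rule for the calls: active = inhibition above the plate's mean compound inhibition plus 3 SD, computed per plate (cut at about 22% in these data); inactive = the rest.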 Not all results are given here.

This test in a line: inhibition of ATP-evoked calcium response in CHO-Ga16 cells, counter-screen for TAAR1 agonist project, cell-based, fluorescence (AID 651952).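 Note: 0% = EC80 ATP with DMSO and 100% = DMSO wells without ATP.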 To be noted: CHO-Ga16 ATP-induced calcium, Fluo-8 fluorescence; at 3 µM; active compounds read high. An outline of the steps: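 Test system: Gα16-expressing CHO parent cells / Schedule: 17–24 h seeding, dye 75 min 37 °C, 30 min RT / Detection: Fluo-8 calcium fluorescence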
As to `Cc1cccc(N2C(=O)NC(=O)/C(=C\c3cnn(-c4ccccc4)c3)C2=O)c1`, the inhibition (commonly how much of the control response was suppressed) was 40.6% (active).

With `CC(Cc1ccccc1)NC=O` (centres undefined), the inhibition is 11.2% (inactive).

As to `NCC(O)c1ccc(O)cc1` (centres undefined), the inhibition is 3.87% (inactive).

In the case of `c1ccc(CCNC2CCCCCC2)cc1`, the inhibition is 2.61% (inactive).

On to `Clc1ccc2nc3c(c(-c4ccccc4)c2c1)CNCC3`, for which the inhibition was 0.28% (inactive).

With `CCCCC(=O)N/N=C/c1c(O)n(CC)c(=S)n(CC)c1=O`, the inhibition was 64.5% (active).

In the case of `COc1ccc(Br)cc1CNCCc1cccc(Cl)c1`, the inhibition was 14.7% (inactive).

In the case of `O=C1NC(=O)N(Cc2ccco2)C(=O)/C1=C\c1ccc(-c2ccc(F)cc2)o1`, the inhibition is 44% (active).

Turning to `CCC(=NCCc1ccccc1)c1c(O)n(C2CCCCC2)c(=O)[nH]c1=O`, the inhibition is 21.1% (inactive).
